Tests used:
[1] = biological target: T1, Nicotinamide phosphoribosyltransferase (Homo sapiens, UniProt P43490); test: Inhibition of nicotinamide phosphoribosyltransferase-catalyzed conversion of nicotinamide to nicotinamide mononucleotide
Method in brief: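 Coupled-enzyme format: Nampt turnover of nicotinamide to NMN monitored through a downstream coupled reaction; IC50 determined.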
Target sequence in this assay (P43490 whole entry): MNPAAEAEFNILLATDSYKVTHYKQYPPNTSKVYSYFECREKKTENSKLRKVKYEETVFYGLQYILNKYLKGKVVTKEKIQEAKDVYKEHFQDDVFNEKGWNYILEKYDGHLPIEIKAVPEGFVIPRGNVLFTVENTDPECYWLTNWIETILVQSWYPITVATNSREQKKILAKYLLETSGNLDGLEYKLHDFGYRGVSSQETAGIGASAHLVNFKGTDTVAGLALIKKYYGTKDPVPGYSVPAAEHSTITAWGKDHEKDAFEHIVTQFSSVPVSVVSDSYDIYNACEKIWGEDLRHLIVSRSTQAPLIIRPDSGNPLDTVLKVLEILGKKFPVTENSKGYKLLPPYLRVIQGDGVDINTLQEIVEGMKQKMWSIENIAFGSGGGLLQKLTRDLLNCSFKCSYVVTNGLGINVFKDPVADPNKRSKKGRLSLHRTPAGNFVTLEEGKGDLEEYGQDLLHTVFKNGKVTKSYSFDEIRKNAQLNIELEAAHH

[2] = system: HCT-116; test: Cytotoxicity against human HCT116 cells after 72 hrs; assay type: functional
Method in brief: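 HCT116 colon carcinoma cells treated with compound for 72 h; viability read out as cellular ATP levels.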

[3] = biological target: T1, Nicotinamide phosphoribosyltransferase; test: Inhibition of Nampt activity in H2O2-induced DNA damage in human MCF10A cells stably transfected with PIK3CA (H1047R) assessed as loss of PARP activity; assay type: cell-based; details: MCF-10A
Target sequence in this assay (P43490 whole entry, looked up): as the sequence (P43490 whole entry) above

[4] = system: HCT-116; test: Cytotoxicity against human HCT116 cells after 72 hrs in presence of 10 uM exogenous nicotinic acid; assay type: functional, cell-based; details: HCT-116, 72 h
Method in brief: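 HCT116 colon carcinoma cells treated for 72 h with compound plus 10 μM exogenous nicotinic acid to test whether killing depends on Nampt; viability read out as cellular ATP levels.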

Structure (SMILES) | IC50 [1] | Activity [2] | inhibitory concentration [3] | EC50 [4]
CC(C)=CCN(Cc1cc2c(=O)n(C)c(C)nc2cc1Cl)c1ccc(C(=O)NCc2nc3ccccc3[nH]2)cc1 | 25 nM | 6.4 µM | > 5 µM | –
CC(C)CN(Cc1ccccc1Cl)c1ccc(C(=O)NCc2cccnc2)cc1 | 420 nM | – | – | –
C#CCN(Cc1cc2c(=O)n(C)c(CN3CCN(CCCN)CC3)nc2cc1Cl)c1ccc(C(=O)NCc2cccnc2)cc1 | 0.3 nM | 0.018 µM | 0.0018 µM | –
CCCN(Cc1ccccc1Cl)c1ccc(C(=O)NCc2cccnc2)cc1 | 15 nM | 3.5 µM | 0.24 µM | –
Cc1c(Sc2ccc(C(=O)NCc3cccnc3)cc2)[nH]c2nc(N)nc(N)c12 | 1200 nM | – | – | –
C#CCN(Cc1cc2c(=O)n(C)c(C)nc2cc1Cl)c1ccc(C(=O)NCc2cccnc2)cc1 | 0.55 nM | 0.0021 µM | 0.00045 µM | –
Cc1nc2c(c(=O)[nH]1)CN(C(=O)c1ccc(C(=O)NCc3cccnc3)cc1)CC2 | 7200 nM | >10 µM | > 5 µM | –
Nc1nc(N)c2c(CCc3ccc(C(=O)NCc4cccnc4)cc3)c[nH]c2n1 | 600 nM | >10 µM | > 5 µM | –
C#CCN(Cc1cc2c(=O)n(C)c(C)nc2cc1Cl)c1ccc(C(=O)NCc2nc3ccccc3[nH]2)cc1 | 40 nM | 5.7 µM | 3.2 µM | –
CCCCN(Cc1ccccc1Cl)c1ccc(C(=O)NCc2cccnc2)cc1 | > 10000 nM | – | – | –
CC(C)=CCN(Cc1cc2c(=O)n(C)c(C)nc2cc1Cl)c1ccc(C(=O)NCc2cccnc2)cc1 | 11 nM | 0.0095 µM | 0.0018 µM | > 10000 nM
CCN(Cc1ccccc1Cl)c1ccc(C(=O)NCc2cccnc2)cc1 | 330 nM | >10 µM | > 5 µM | –
C#CCN(Cc1ccc2nc(C)n(C)c(=O)c2c1)c1ccc(C(=O)NCc2ccc(F)cc2F)cc1 | 49 nM | >10 µM | > 5 µM | –
C#CCN(Cc1cc2c(=O)n(C)c(CO)nc2cc1Cl)c1ccc(C(=O)NCc2cccnc2)cc1 | 0.79 nM | 0.0016 µM | 0.0001 µM | –
C#CCCN(Cc1cc2c(=O)n(C)cnc2cc1Cl)c1ccc(C(=O)NCc2cccnc2)cc1 | 12 nM | 0.15 µM | 0.03 µM | –
C#CCN(Cc1ccc2nc(C)n(C)c(=O)c2c1)c1ccc(C(=O)NCc2cccc(F)c2)cc1 | 250 nM | >10 µM | > 5 µM | –
Cc1nc2ccc(CN(C(=O)C3CC3)c3ccc(C(=O)NCc4cccnc4)cc3)cc2c(=O)n1C | > 10000 nM | >10 µM | 2.6 µM | –
Cc1nc2ccc(CN(CC3CC3)c3ccc(C(=O)NCc4cccnc4)cc3)cc2c(=O)n1C | 2600 nM | 0.11 µM | 0.019 µM | –
CC(C)=CCN(Cc1cc2c(=O)n(C)nnc2cc1Cl)c1ccc(C(=O)NCc2cccnc2)cc1 | – | 0.003 µM | 0.0017 µM | –
CC(C)=CCN(Cc1ccc2nc(C)n(C)c(=O)c2c1)c1ccc(C(=O)NCc2nc3ccccc3[nH]2)cc1 | 31 nM | 1.4 µM | 0.7 µM | –
CC(C)=CCN(Cc1ccccc1Cl)c1ccc(C(=O)NCc2cccnc2)cc1 | 1.9 nM | 0.016 µM | 0.0032 µM | > 10000 nM
Cn1cnc2cc(Cl)c(NCc3ccc(C(=O)NCc4cccnc4)cc3)cc2c1=O | 3.8 nM | 0.42 µM | 0.0093 µM | –
C#CCCN(Cc1ccc2nc(C)n(C)c(=O)c2c1)c1ccc(C(=O)NCc2cccnc2)cc1 | 950 nM | 6.3 µM | 2.9 µM | –
Cn1cnc2cc(Cl)c(CN(CC3CC3)c3ccc(C(=O)NCc4cccnc4)cc3)cc2c1=O | 13 nM | 0.11 µM | 0.012 µM | –

Structure (SMILES) | IC50 [1] | Activity [2] | inhibitory concentration [3] | EC50 [4]
O=C(NCc1cccnc1)c1ccc(N(Cc2ccccc2Cl)CC2CC2)cc1 | 1.3 nM | 0.059 µM | 0.011 µM | –
C#CCN(Cc1ccc2nc(C)n(C)c(=O)c2c1)c1ccc(C(=O)NCc2ccccc2F)cc1 | 34 nM | 9.7 µM | > 5 µM | –
Cc1c(Sc2ccc(C(=O)NCCc3cccnc3)cc2)[nH]c2nc(N)nc(N)c12 | 90 nM | >10 µM | – | –
Cc1nc2c(c(=O)[nH]1)CN(C(=O)Nc1ccc(C(=O)NCc3cccnc3)cc1)CC2 | 29 nM | >10 µM | > 5 µM | –
CC(C)=CCN(Cc1ccc2ncn(C)c(=O)c2c1)c1ccc(C(=O)NCc2cccnc2)cc1 | 1.2 nM | 0.004 µM | 0.0004 µM | –
Cn1cnc2cc(Cl)c(C(=O)Nc3ccc(C(=O)NCc4cccnc4)cc3)cc2c1=O | 12 nM | 0.73 µM | 0.048 µM | –
C#CCN(Cc1ccc2nc(C)n(C)c(=O)c2c1)c1ccc(C(=O)NCc2ccc(F)c(F)c2F)cc1 | 98 nM | >10 µM | > 5 µM | –
C#CCN(Cc1ccc2nc(C)n(C)c(=O)c2c1)c1ccc(C(=O)NCc2cccnc2)cc1 | 3.6 nM | 0.034 µM | 0.0095 µM | –
C#CCN(Cc1ccc2nc(C)n(C)c(=O)c2c1)c1ccc(C(=O)NCc2nc3ccccc3[nH]2)cc1 | 130 nM | 5.4 µM | > 5 µM | –
CC(C)=CC(=O)N(Cc1cc2c(=O)n(C)cnc2cc1Cl)c1ccc(C(=O)NCc2cccnc2)cc1 | 660 nM | 4.1 µM | 0.37 µM | –
C#CCN(Cc1coc2nc(N)nc(N)c12)c1ccc(C(=O)NCc2cccnc2)cc1 | > 10000 nM | >10 µM | > 5 µM | –
C#CCN(Cc1ccc2ncn(C)c(=O)c2c1)c1ccc(C(=O)NCc2cccnc2)cc1 | 12 nM | 0.3 µM | 0.025 µM | –
C#CCN(Cc1ccc2nc(C)n(C)c(=O)c2c1)c1ccc(C(=O)NCc2ccc(Cl)cc2)cc1 | 150 nM | >10 µM | > 5 µM | –
C#CCN(Cc1ccc2nc(C)n(C)c(=O)c2c1)c1ccc(C(=O)NCc2ccc(F)c(F)c2)cc1 | 30 nM | >10 µM | > 5 µM | –
C/C=C/CN(Cc1ccccc1Cl)c1ccc(C(=O)NCc2cccnc2)cc1 | 1.5 nM | 0.099 µM | 0.0089 µM | –
CN(Cc1ccccc1Cl)c1ccc(C(=O)NCc2cccnc2)cc1 | > 10000 nM | – | – | –
C#CCN(Cc1ccc2nc(C)n(C)c(=O)c2c1)c1ccc(C(=O)NCc2ccc3c(c2)OCO3)cc1 | 85 nM | >10 µM | > 5 µM | –
CC(C)=CC(=O)N(Cc1ccc2nc(C)n(C)c(=O)c2c1)c1ccc(C(=O)NCc2cccnc2)cc1 | > 10000 nM | >10 µM | 2.2 µM | –
O=C(NCc1cccnc1)c1ccc(N(Cc2ccccc2)Cc2ccccc2Cl)cc1 | 110 nM | 0.7 µM | 0.17 µM | –
Cc1[nH]c2nc(N)[nH]c(=O)c2c1Sc1ccc(C(=O)NCc2cccnc2)cc1 | 2800 nM | – | > 5 µM | –
C/C=C/CN(Cc1ccc2nc(C)n(C)c(=O)c2c1)c1ccc(C(=O)NCc2cccnc2)cc1 | 2.9 nM | 0.0044 µM | 0.0016 µM | –
Cc1noc(C)c1CN(Cc1ccc2nc(C)n(C)c(=O)c2c1)c1ccc(C(=O)NCc2cccnc2)cc1 | 210 nM | 5.3 µM | 0.012 µM | –
CC(C)=CCN(Cc1ccc2nc(C)n(C)c(=O)c2c1)c1ccc(C(=O)NCc2cccnc2)cc1 | 1.4 nM | 0.0035 µM | 0.00023 µM | –

— ChEMBL document CHEMBL1800028, “Analogues of 4-[(7-Bromo-2-methyl-4-oxo-3H-quinazolin-6-yl)methylprop-2-ynylamino]-N-(3-pyridylmethyl)benzamide (CB-30865) as potent inhibitors of nicotinamide phosphoribosyltransferase (Nampt)” (J Med Chem, 2010)
